Source: ChEMBL document CHEMBL4270599, “Synthesis of a 3'-C-ethynyl-β-d-ribofuranose purine nucleoside library: Discovery of C7-deazapurine analogs as potent antiproliferative nucleosides” (Eur J Med Chem, 2018)

Columns and labels:
HeLa = test: Antiproliferative activity against human HeLa cells after 72 hrs by Coulter counter method; assay type: functional, cell-based
Summary of the method: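 Cell count assay in 96-well microtiter plates; (5–7.5) × 10⁴ tumor cells per well plus test compound. Cells proliferated at 37 °C in humidified CO₂-controlled atmosphere, 48 h for murine leukemia L1210, 72 h for human lymphocytic CEM and cervix carcinoma HeLa. Counted by Coulter counter; IC₅₀ is the concentration that inhibits proliferation by 50%.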

EKVX = test: Cytotoxicity against human EKVX cells after 48 hrs by SRB assay; assay type: functional
HOP-92 [1] = test: Cytotoxicity against human HOP92 cells after 48 hrs by SRB assay; assay type: functional; settings: HOP-92, 48 h
SF-268 = test: Cytotoxicity against human SF268 cells after 48 hrs by SRB assay; assay type: functional; settings: SF-268, 48 h
OVCAR-5 = test: Cytotoxicity against human OVCAR5 cells after 48 hrs by SRB assay; assay type: functional; settings: OVCAR-5, 48 h
SK-OV-3 = test: Cytotoxicity against human SKOV3 cells after 48 hrs by SRB assay; assay type: functional; settings: SK-OV-3, 48 h
RXF 393 = test: Cytotoxicity against human RXF393 cells after 48 hrs by SRB assay; assay type: functional; settings: RXF 393, 48 h
SN12C = test: Cytotoxicity against human SN12C cells after 48 hrs by SRB assay; assay type: functional
MCF7 = test: Cytotoxicity against human MCF7 cells after 48 hrs by SRB assay; assay type: functional; settings: MCF7, 48 h
HL-60(TB) = test: Growth inhibition of human HL-60(TB) cells assessed as cell growth at 10^-8 M incubated for 48 hrs by sulforhodamine B assay relative to control; assay type: functional; settings: HL-60, 48 h, read-out: Activity
A549 [2] = test: Growth inhibition of human A549/ATCC cells assessed as cell growth at 10^-8 M incubated for 48 hrs by sulforhodamine B assay relative to control; assay type: functional; settings: A549, 48 h, read-out: Activity
KM12 = test: Growth inhibition of human KM12 cells assessed as cell growth at 10^-8 M incubated for 48 hrs by sulforhodamine B assay relative to control; assay type: functional; settings: KM12, 48 h, read-out: Activity
BT-549 [3] = test: Growth inhibition of human BT549 cells assessed as cell growth at 10^-8 M incubated for 48 hrs by sulforhodamine B assay relative to control; assay type: functional; settings: BT-549, 48 h, read-out: Activity
SR = test: Growth inhibition of human SR cells assessed as cell growth at 10^-7 M incubated for 48 hrs by sulforhodamine B assay relative to control; assay type: functional; settings: read-out: Activity
A549 [4] = test: Growth inhibition of human A549/ATCC cells assessed as cell growth at 10^-7 M incubated for 48 hrs by sulforhodamine B assay relative to control; assay type: functional; settings: A549, 48 h, read-out: Activity
COLO 205 = test: Growth inhibition of human COLO205 cells assessed as cell growth at 10^-7 M incubated for 48 hrs by sulforhodamine B assay relative to control; assay type: functional; settings: COLO 205, 48 h, read-out: Activity
SK-MEL-2 = test: Growth inhibition of human SK-MEL-2 cells assessed as cell growth at 10^-7 M incubated for 48 hrs by sulforhodamine B assay relative to control; assay type: functional; settings: SK-MEL-2, 48 h, read-out: Activity
OVCAR-8 = test: Growth inhibition of human OVCAR8 cells assessed as cell growth at 10^-7 M incubated for 48 hrs by sulforhodamine B assay relative to control; assay type: functional; settings: OVCAR-8, 48 h, read-out: Activity
A498 = test: Growth inhibition of human A498 cells assessed as cell growth at 10^-7 M incubated for 48 hrs by sulforhodamine B assay relative to control; assay type: functional; settings: A498, 48 h, read-out: Activity
DU-145 = test: Growth inhibition of human DU145 cells assessed as cell growth at 10^-7 M incubated for 48 hrs by sulforhodamine B assay relative to control; assay type: functional; settings: DU-145, 48 h, read-out: Activity
BT-549 [5] = test: Growth inhibition of human BT549 cells assessed as cell growth at 10^-7 M incubated for 48 hrs by sulforhodamine B assay relative to control; assay type: functional; settings: BT-549, 48 h, read-out: Activity
HOP-92 [6] = test: Growth inhibition of human HOP92 cells assessed as cell growth at 10^-6 M incubated for 48 hrs by sulforhodamine B assay relative to control; assay type: functional; settings: HOP-92, 48 h, read-out: Activity
SF-539 = test: Growth inhibition of human SF539 cells assessed as cell growth at 10^-6 M incubated for 48 hrs by sulforhodamine B assay relative to control; assay type: functional; settings: SF-539, 48 h, read-out: Activity
MOLT-4 = test: Growth inhibition of human MOLT4 cells assessed as cell growth at 10^-5 M incubated for 48 hrs by sulforhodamine B assay relative to control; assay type: functional; settings: MOLT-4, 48 h, read-out: Activity
U-251 = test: Growth inhibition of human U251 cells assessed as cell growth at 10^-4 M incubated for 48 hrs by sulforhodamine B assay relative to control; assay type: functional; settings: U-251, 48 h, read-out: Activity
[7] = read-out: LC50 (the source's name)
[8] = read-out: pLC50 (the source's name) (converted)

Q: `C#C[C@@]1(O)[C@@H](CO)O[C@@H](n2cc(Cl)c3c(N)ncnc32)[C@@H]1O` was tested. Which IC50 (HeLa) did it give?
A: 51 nM

Q: And the GI50 (EKVX; read-out: GI50)?
A: 260 to 262 nM

Q: What about the CC50 (EKVX; [7]) of the same molecule?
A: > 100000 nM

Q: And the TGI (EKVX; read-out: TGI)?
A: 2410 to 2460 nM

Q: What about the GI50 (EKVX; read-out: pGI50 (converted)) of the same molecule?
A: 263 nM

Q: What about the GI50 (HOP-92 [1]; read-out: GI50) of the same molecule?
A: 433 to 476 nM

Q: What about the CC50 (HOP-92 [1]; [7]) of the same molecule?
A: > 100000 nM

Q: And the TGI (HOP-92 [1]; read-out: TGI)?
A: 3330 to 3740 nM

Q: What about the GI50 (SF-268; read-out: GI50) of the same molecule?
A: 328 to 338 nM

Q: And the TGI (SF-268; read-out: TGI)?
A: 14400 to 31100 nM

Q: What about the CC50 (SF-268; [8]) of the same molecule?
A: > 100000 nM

Q: What about the GI50 (OVCAR-5; read-out: GI50) of the same molecule?
A: 280 to 644 nM

Q: And the CC50 (OVCAR-5; [7])?
A: > 100000 nM

Q: What about the TGI (OVCAR-5; read-out: TGI) of the same molecule?
A: 70800 to 100000 nM

Q: What about the GI50 (SK-OV-3; read-out: GI50) of the same molecule?
A: 119 to 171 nM

Q: And the CC50 (SK-OV-3; [7])?
A: > 100000 nM

Q: What about the TGI (SK-OV-3; read-out: TGI) of the same molecule?
A: 467 to 573 nM

Q: And the GI50 (RXF 393; read-out: GI50)?
A: 299 to 485 nM

Q: What about the TGI (RXF 393; read-out: TGI) of the same molecule?
A: 813 to 2010 nM

Q: What about the CC50 (RXF 393; [8]) of the same molecule?
A: > 100000 nM

Q: What about the GI50 (SN12C; read-out: GI50) of the same molecule?
A: 113 to 230 nM

Q: What about the CC50 (SN12C; [7]) of the same molecule?
A: > 100000 nM

Q: And the GI50 (MCF7; read-out: GI50)?
A: 21.8 to 31.9 nM

Q: What about the CC50 (MCF7; [7]) of the same molecule?
A: 5320 to 7110 nM

Q: And the TGI (MCF7; read-out: TGI)?
A: 1040 to 1160 nM

Q: And the growth at 0.01 µM (HL-60(TB))?
A: 83 to 85%

Q: And the growth at 0.01 µM (A549 [2])?
A: 98 to 105%

Q: And the growth at 0.01 µM (KM12)?
A: 85 to 88%

Q: What about the growth at 0.01 µM (BT-549 [3]) of the same molecule?
A: 88 to 95%

Q: And the growth at 0.1 µM (SR)?
A: 34 to 46%

Q: And the growth at 0.1 µM (A549 [4])?
A: 61 to 77%

Q: What about the growth at 0.1 µM (COLO 205) of the same molecule?
A: 43 to 69%

Q: And the growth at 0.1 µM (SK-MEL-2)?
A: 47 to 66%

Q: And the growth at 0.1 µM (OVCAR-8)?
A: 35 to 39%

Q: What about the growth at 0.1 µM (A498) of the same molecule?
A: 105 to 111%

Q: And the growth at 0.1 µM (DU-145)?
A: 51 to 61%

Q: And the growth at 0.1 µM (BT-549 [5])?
A: 86 to 90%

Q: And the growth at 1 µM (HOP-92 [6])?
A: 27 to 31%

Q: And the growth at 1 µM (SF-539)?
A: 6 to 10%

Q: What about the growth at 10 µM (MOLT-4) of the same molecule?
A: 2%

Q: What about the growth at 100 µM (U-251) of the same molecule?
A: 1%
